Results on 84 variants are retold here after the RNAGym collection of RNA variant scans (doi:10.1038/s41586-018-0170-7).

B1: tRNA (parent)
chain: GUUCCGUUGGCGUAAUGGUAACGCGUCUCCCUCCUAAGGAGAAGACUGCGGGUUCGAGUCCCGUACGGAACG

The variants in the series derive from B1. The series is described as follows: yeast fitness, log relative to wild type (ln ratio); higher = fitter; tRNA-Arg(CCU), competitive growth, 37 C, 1 M NaCl. In short, it runs like this: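 A combinatorial tRNA-Arg(CCU) variant library was carried on a HIS3 centromeric plasmid in BY4742 lacking the chromosomal gene, from two independent transformations. Pools grew 4 generations in SC-HIS at 30 °C, then ~6.5 generations (~26.5 h) in SC-HIS 1M NaCl at 37 °C, with three outputs per input. Variants were counted by 125 bp paired-end Illumina sequencing. Fitness is ln of each genotype's generations (OD-scaled log2 output/input frequency, inverse-variance weighted across replicates) over the wild-type's.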
U2C G6U C66A A70G C71U: the “yeast fitness (ln)” value is -0.0156.

As to U2G A43C C46U C66A C71U, the “yeast fitness (ln)” value was -0.148.

Take U2G A43C C66U: the “yeast fitness (ln)” value was -0.19.

As to U2G A43C C66A, the “yeast fitness (ln)” value is -0.0672.

As to U2C G6U C66U A70G C71U, the “yeast fitness (ln)” value is -0.0593.

For U2C G6U C46U C66A, the “yeast fitness (ln)” value is -0.0276.

In the case of U2C G6U C46U C66U, the “yeast fitness (ln)” value was -0.12.

Regarding U2C G6U C27U C46U C66A C71U, the “yeast fitness (ln)” value is -0.0782.

Take U2C G6U C66A A69G A70G C71U: the “yeast fitness (ln)” value was -0.00896.

As for U2C G6U C46U A69G A70G, the “yeast fitness (ln)” value was -0.0922.

In the case of U2C G6U C46U A69G A70U, the “yeast fitness (ln)” value was -0.086.

In the case of U2C G6U C46U C66U C71U, the “yeast fitness (ln)” value was -0.112.

Regarding U2C G6U C46U A70G, the “yeast fitness (ln)” value is -0.0195.

U2C G6U C46U A70U: the “yeast fitness (ln)” value was -0.0445.

In the case of U2G A43C A69G C71U, the “yeast fitness (ln)” value was -0.163.

For U2G A43C C66A A70U, the “yeast fitness (ln)” value was -0.0996.

Turning to U2G A43C C66A A70G, the “yeast fitness (ln)” value is -0.103.

As for U2G A43C C46U C66U A70G C71U, the “yeast fitness (ln)” value is -0.156.

As for U2C G6U C27U C66A A69G A70G, the “yeast fitness (ln)” value was -0.0927.

For U2G A43C C46U C66U C71U, the “yeast fitness (ln)” value is -0.2.

Take U2C G6U C27U C66A A70U C71U: the “yeast fitness (ln)” value is -0.26.

Turning to U2C G6U C27U C66A A70G C71U, the “yeast fitness (ln)” value is -0.0263.

Turning to U2G A43C A69G A70U C71U, the “yeast fitness (ln)” value was -0.382.

Regarding U2C G6U C46U C66A A70U C71U, the “yeast fitness (ln)” value is -0.121.

U2C G6U C46U C66U A70U C71U: the “yeast fitness (ln)” value was -0.202.

U2C G6U C27U C66U A69G A70G: the “yeast fitness (ln)” value is -0.277.

Turning to U2C G6U C27U C66U A69G A70U, the “yeast fitness (ln)” value is -0.378.

Take U2C G6U C27U C46U C71U: the “yeast fitness (ln)” value is -0.235.

Consider U2C G6U C46U C66U A70G C71U, for which the “yeast fitness (ln)” value is -0.0117.

In the case of U2C G6U C46U C71U, the “yeast fitness (ln)” value is -0.0792.

With U2G A43C C46U C66U A69G, the “yeast fitness (ln)” value is -0.199.

Turning to U2G A43C C46U A69G, the “yeast fitness (ln)” value was -0.0675.

For the variant U2C G6U C27U C66A A70G, the “yeast fitness (ln)” value was -0.0277.

In the case of U2C G6U C27U C66A A70U, the “yeast fitness (ln)” value was -0.16.

For the variant U2G A43C C46U C66U A69G C71U, the “yeast fitness (ln)” value is -0.279.

With U2C G6U C27U C46U C66U A70U C71U, the “yeast fitness (ln)” value was -0.335.

As for U2C G6U C46U C66A A70G C71U, the “yeast fitness (ln)” value is -0.0101.

With U2C G6U C46U C66U A69G A70G C71U, the “yeast fitness (ln)” value is -0.1.

On to U2G A43C C46U C66U A69G A70G C71U, for which the “yeast fitness (ln)” value is -0.244.

U2G A43C C46U A69G A70G: the “yeast fitness (ln)” value is -0.174.

Turning to U2G A43C C46U A69G A70U, the “yeast fitness (ln)” value was -0.00112.

On to U2C G6U C27U C46U A69G C71U, for which the “yeast fitness (ln)” value is -0.232.

For U2C G6U C27U C46U A69G A70U, the “yeast fitness (ln)” value is -0.196.

As to U2C G6U C27U C46U A69G A70G, the “yeast fitness (ln)” value was -0.274.

For U2C G6U C27U C46U C66A A70U C71U, the “yeast fitness (ln)” value was -0.161.

On to U2C G6U C27U C46U C66U A70G C71U, for which the “yeast fitness (ln)” value was -0.177.

U2C G6U C66A A70U C71U: the “yeast fitness (ln)” value was -0.105.

As to U2C G6U C66U, the “yeast fitness (ln)” value was -0.0417.

U2C G6U C66A: the “yeast fitness (ln)” value was -0.00733.

Regarding U2C G6U C46U C66U A70U, the “yeast fitness (ln)” value was -0.0353.

Regarding U2C G6U C46U C66U A70G, the “yeast fitness (ln)” value was -0.0115.

In the case of U2C G6U C27U C71U, the “yeast fitness (ln)” value was -0.147.

On to U2C G6U C66U A69G A70G, for which the “yeast fitness (ln)” value was -0.103.

On to U2C G6U C66U A69G A70U, for which the “yeast fitness (ln)” value is -0.179.

Regarding U2C G6U C27U C66U A69G A70G C71U, the “yeast fitness (ln)” value was -0.288.

For U2G A43C A69G A70G C71U, the “yeast fitness (ln)” value is -0.168.

Consider U2G A43C A70G C71U, for which the “yeast fitness (ln)” value was -0.123.

Regarding U2C G6U C66U A69G C71U, the “yeast fitness (ln)” value was -0.176.

With U2G A43C C46U A69G C71U, the “yeast fitness (ln)” value is -0.107.

U2G: the “yeast fitness (ln)” value was -0.0125.

Turning to U2C G6U C27U C46U C66U C71U, the “yeast fitness (ln)” value was -0.183.

U2C G6U C27U C46U A69G A70G C71U: the “yeast fitness (ln)” value is -0.244.

Consider U2C G6U C27U C46U C66A A69G A70U C71U, for which the “yeast fitness (ln)” value is -0.319.

Turning to U2C G6U C46U C66A A69G A70G C71U, the “yeast fitness (ln)” value was -0.0159.

Regarding U2G A43C C46U C66A A69G A70U, the “yeast fitness (ln)” value was -0.0871.

Regarding U2G A43C C46U C66A A69G A70G, the “yeast fitness (ln)” value is -0.186.

As for U2G A43C C66A A69G A70U, the “yeast fitness (ln)” value is -0.231.

As for U2G A43C C66A A69G A70G, the “yeast fitness (ln)” value was -0.162.

In the case of U2C G6U C27U C46U C66U A69G A70G C71U, the “yeast fitness (ln)” value is -0.493.

For the variant U2C G6U C27U C66U A70U, the “yeast fitness (ln)” value is -0.194.

Turning to U2C G6U C27U C66U A70G, the “yeast fitness (ln)” value was -0.215.

With U2C G6U C27U C66U A69G A70U C71U, the “yeast fitness (ln)” value was -0.566.

For the variant U2C G6U C27U C46U C66A A70G C71U, the “yeast fitness (ln)” value was -0.0247.

As for U2C G6U C71U, the “yeast fitness (ln)” value was -0.0615.

For U2C G6U C46U, the “yeast fitness (ln)” value is -0.0289.

For U2C G6U C66U C71U, the “yeast fitness (ln)” value is -0.139.

As for U2C G6U C46U A70U C71U, the “yeast fitness (ln)” value is -0.0786.

Take U2C G6U C27U C46U A69G A70U C71U: the “yeast fitness (ln)” value is -0.334.

U2C G6U C27U C66A A69G A70U C71U: the “yeast fitness (ln)” value is -0.525.

As to U2C G6U C66A A69G A70U C71U, the “yeast fitness (ln)” value was -0.487.

With U2G A43C C46U A69G A70U C71U, the “yeast fitness (ln)” value was -0.509.

As for U2C G6U C27U C46U C66A, the “yeast fitness (ln)” value was -0.267.

Take U2C G6U C27U C46U C66U: the “yeast fitness (ln)” value was -0.183.

For U2G A43C C66A A69G A70G C71U, the “yeast fitness (ln)” value was -0.235.
